Experimental data: ChEMBL document CHEMBL4414574, “Structure-Based Discovery and Development of a Series of Potent and Selective Bromodomain and Extra-Terminal Protein Inhibitors” (J Med Chem, 2019)
Calls of active or inactive are those of the source. The calls are words filed in the database; no cut-off is given here.

Experiments:
Homo sapiens = species: Homo sapiens; experiment: Antiproliferative activity against human TY82 cells after 72 hrs by CCK8 or SRB assay; type: functional, cell-based
SW-620 = experiment: Antiproliferative activity against human SW620 cells after 72 hrs by CCK8 or SRB assay; type: functional, cell-based
[1] = AUC (0 to t) in ICR mouse brain at 50 mg/kg, po administered via gavage measured after 0.25 to 24 hrs by UPLC/MS analysis; type: ADME, organism-based; parameters: time lower 0.25 hr, dose 50 mg/kg, time upper 24 hr, route oral
How it was run: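 Male ICR mice were dosed orally in 1% DMSO/0.5% HPMC vehicle. Plasma (and brain, where stated) concentrations gave Tmax, Cmax, T1/2, AUC0-t and AUC0-inf.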

[2] = Tmax in ICR mouse brain at 50 mg/kg, po administered via gavage measured after 0.25 to 24 hrs by UPLC/MS analysis; type: ADME, organism-based
How it was run: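 Male ICR mice dosed orally at 50 mg/kg in 1% DMSO/0.5% HPMC; drug measured in plasma and brain.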

[3] = target: Bromodomain-containing protein 4 (Homo sapiens, UniProt O60885); experiment: Binding affinity to human partial length BRD4 bromodomain 1 long isoform (N44 to E168 residues) expressed in Escherichia coli BL21 cells assessed as residual binding level at 1 uM measured after 1 hr by quantitative PCR based BROMOscan assay relative to control
How it was run: (§1)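 A BROMOScan competition-binding panel of 32 bromodomains was run at a single 1 μM compound concentration. Results are primary-screen 'Percent Control', where lower values indicate stronger binding.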

[4] = target: CREB-binding protein (Homo sapiens) (UniProt Q92793); experiment: Binding affinity to human partial length CREBBP (R1081 to G1197 residues) expressed in Escherichia coli BL21 cells assessed as residual binding level at 1 uM measured after 1 hr by quantitative PCR based BROMOscan assay relative to control; how it was run: as §1
[5] = target: Transcription initiation factor TFIID subunit 1-like (Homo sapiens) (UniProt Q8IZX4); experiment: Binding affinity to human partial length TAF1L bromodomain 2 (Q1523 to D1654 residues) expressed in Escherichia coli BL21 cells assessed as residual binding level at 1 uM measured after 1 hr by quantitative PCR based BROMOscan assay relative to control
How it was run: (§2)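 Bromodomain panel screen (32 bromodomains) run at 1 μM single concentration; primary binding reported as 'Percent Control', lower values meaning stronger interaction.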

[6] = AUC (0 to t) in rat plasma at 3 mg/kg, iv; type: ADME, organism-based
How it was run: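 Compound was given orally or intravenously in 1% DMSO/0.5% HPMC vehicle. Concentrations in plasma, or in brain where stated, gave Tmax, Cmax, T1/2, AUC0-t and AUC0-inf.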

[7] = Tmax in rat brain at 50 mg/kg, po; type: ADME, organism-based
How it was run: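 Rats dosed orally at 50 mg/kg in 1% DMSO/0.5% HPMC; drug measured in plasma and brain.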

[8] = target: Chromatin remodeling regulator CECR2 (Homo sapiens) (UniProt Q9BXF3); experiment: Binding affinity to human partial length CECR2 (P423 to D543 residues) expressed in Escherichia coli BL21 cells assessed as residual binding level at 1 uM measured after 1 hr by quantitative PCR based BROMOscan assay relative to control; how it was run: as §1
[9] = target: Bromodomain adjacent to zinc finger domain protein 2A (Homo sapiens) (UniProt Q9UIF9); experiment: Binding affinity to human partial length BAZ2A (M1792 to L1905 residues) expressed in Escherichia coli BL21 cells assessed as residual binding level at 1 uM measured after 1 hr by quantitative PCR based BROMOscan assay relative to control; how it was run: as §1
MV4-11 [10] = experiment: Induction of apoptosis in human MV4-11 cells assessed as increase in cleaved caspase-3 level after 24 hrs by Western blot analysis; type: functional, cell-based
How it was run: (§3)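 MV4-11 cells exposed to compound at the indicated doses for 24 h; lysates probed by Western blotting for the target protein, with GAPDH as loading control.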

MV4-11 [11] = experiment: Induction of apoptosis in human MV4-11 cells assessed as reduction in PUMA level after 24 hrs by Western blot analysis; type: functional, cell-based; how it was run: as §3
[12] = target: SWI/SNF-related matrix-associated actin-dependent regulator of chromatin subfamily A member 4 (Homo sapiens) (UniProt P51532); experiment: Binding affinity to human partial length SMARCA4 (A1448 to S1575 residues) expressed in Escherichia coli BL21 cells assessed as residual binding level at 1 uM measured after 1 hr by quantitative PCR based BROMOscan assay relative to control; how it was run: as §2
[13] = Clearance in rat liver microsomes; type: ADME, Microsome; settings: read-out: CLH
[14] = Drug uptake in plasma of Balb/c nude mouse xenografted with human MV4-11 cells at 10 to 50 mg/kg, po measured after 1 to 8 hrs; type: ADME, organism-based; settings: in vivo
How it was run: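 MV4-11 xenografts in BALB/c nude mice given oral compound; drug concentrations in plasma and tumor tissue measured at 1 h and 8 h after dosing.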

MV4-11 [15] = experiment: Induction of apoptosis in human MV4-11 cells assessed as decrease in full-length caspase-8 level at 10 to 1000 nM after 24 hrs by Western blot analysis; type: functional, cell-based; how it was run: as §3
BT-549 = experiment: Antiproliferative activity against human BT549 cells after 72 hrs by CCK8 or SRB assay; type: functional, cell-based
[16] = target: Tyrosine-protein kinase ABL1 (Homo sapiens) (UniProt P00519); experiment: Inhibition of Abl (unknown origin) at 10 uM using poly (Glu, Tyr) 4:1 as substrate after 60 mins by ELISA
[17] = target: Bromodomain-containing protein 3 (Homo sapiens) (UniProt Q15059); experiment: Binding affinity to human partial length BRD3 bromodomain 1 (P24 to E144 residues) expressed in Escherichia coli BL21 cells assessed as residual binding level at 1 uM measured after 1 hr by quantitative PCR based BROMOscan assay relative to control; how it was run: as §1
MV4-11 [18] = experiment: Induction of apoptosis in human MV4-11 cells assessed as reduction in BCL-xL level after 24 hrs by Western blot analysis; type: functional, cell-based; how it was run: as §3
[19] = Toxicity in Balb/c nude mouse xenografted with human MV4-11 cells assessed as effect on mouse survival at 10 to 50 mg/kg, administered once daily; type: organism-based; settings: in vivo
[20] = target: Histone acetyltransferase KAT2B (Homo sapiens) (UniProt Q92831); experiment: Binding affinity to human partial length PCAF (G715 to D831 residues) expressed in mammalian expression system assessed as residual binding level at 1 uM measured after 1 hr by quantitative PCR based BROMOscan assay relative to control; how it was run: as §2
[21] = target: Bromodomain-containing protein 1 (Homo sapiens) (UniProt O95696); experiment: Binding affinity to human partial length BRD1 (E556 to A688 residues) expressed in Escherichia coli BL21 cells assessed as residual binding level at 1 uM measured after 1 hr by quantitative PCR based BROMOscan assay relative to control; how it was run: as §1
[22] = target: Bromodomain-containing protein 3 (Homo sapiens) (UniProt Q15059); experiment: Binding affinity to human partial length BRD3 bromodomain 2 (G306 to P416 residues) expressed in Escherichia coli BL21 cells assessed as residual binding level at 1 uM measured after 1 hr by quantitative PCR based BROMOscan assay relative to control; how it was run: as §1
Peregrin (Homo sapiens) = Peregrin (Homo sapiens) (UniProt P55201); experiment: Binding affinity to human partial length BRPF1 (E627 to G740 residues) expressed in Escherichia coli BL21 cells assessed as residual binding level at 1 uM measured after 1 hr by quantitative PCR based BROMOscan assay relative to control; how it was run: as §1

Chain of Bromodomain-containing protein 3 (Homo sapiens) (Q15059 2-726 limits assumed): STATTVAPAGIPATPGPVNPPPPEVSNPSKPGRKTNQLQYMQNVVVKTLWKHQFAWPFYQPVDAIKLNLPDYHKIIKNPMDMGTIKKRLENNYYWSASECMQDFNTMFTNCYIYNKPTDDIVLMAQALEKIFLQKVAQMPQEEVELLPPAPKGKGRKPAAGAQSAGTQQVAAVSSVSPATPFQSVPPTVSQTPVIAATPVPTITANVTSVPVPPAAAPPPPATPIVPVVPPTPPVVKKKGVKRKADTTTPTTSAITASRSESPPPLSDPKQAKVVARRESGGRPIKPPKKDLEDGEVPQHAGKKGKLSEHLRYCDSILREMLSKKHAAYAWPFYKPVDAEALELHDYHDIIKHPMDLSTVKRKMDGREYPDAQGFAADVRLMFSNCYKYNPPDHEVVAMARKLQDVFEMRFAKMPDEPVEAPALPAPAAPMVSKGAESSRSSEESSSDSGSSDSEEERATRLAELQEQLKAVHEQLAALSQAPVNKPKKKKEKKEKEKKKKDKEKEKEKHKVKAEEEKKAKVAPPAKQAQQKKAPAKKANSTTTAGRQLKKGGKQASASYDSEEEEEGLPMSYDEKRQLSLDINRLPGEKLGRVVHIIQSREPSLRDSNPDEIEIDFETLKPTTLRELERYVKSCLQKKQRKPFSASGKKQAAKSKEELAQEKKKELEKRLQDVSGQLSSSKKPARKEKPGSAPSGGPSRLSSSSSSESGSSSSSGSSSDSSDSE
Chain of CREB-binding protein (Homo sapiens) (Q92793 2-2442 limits assumed): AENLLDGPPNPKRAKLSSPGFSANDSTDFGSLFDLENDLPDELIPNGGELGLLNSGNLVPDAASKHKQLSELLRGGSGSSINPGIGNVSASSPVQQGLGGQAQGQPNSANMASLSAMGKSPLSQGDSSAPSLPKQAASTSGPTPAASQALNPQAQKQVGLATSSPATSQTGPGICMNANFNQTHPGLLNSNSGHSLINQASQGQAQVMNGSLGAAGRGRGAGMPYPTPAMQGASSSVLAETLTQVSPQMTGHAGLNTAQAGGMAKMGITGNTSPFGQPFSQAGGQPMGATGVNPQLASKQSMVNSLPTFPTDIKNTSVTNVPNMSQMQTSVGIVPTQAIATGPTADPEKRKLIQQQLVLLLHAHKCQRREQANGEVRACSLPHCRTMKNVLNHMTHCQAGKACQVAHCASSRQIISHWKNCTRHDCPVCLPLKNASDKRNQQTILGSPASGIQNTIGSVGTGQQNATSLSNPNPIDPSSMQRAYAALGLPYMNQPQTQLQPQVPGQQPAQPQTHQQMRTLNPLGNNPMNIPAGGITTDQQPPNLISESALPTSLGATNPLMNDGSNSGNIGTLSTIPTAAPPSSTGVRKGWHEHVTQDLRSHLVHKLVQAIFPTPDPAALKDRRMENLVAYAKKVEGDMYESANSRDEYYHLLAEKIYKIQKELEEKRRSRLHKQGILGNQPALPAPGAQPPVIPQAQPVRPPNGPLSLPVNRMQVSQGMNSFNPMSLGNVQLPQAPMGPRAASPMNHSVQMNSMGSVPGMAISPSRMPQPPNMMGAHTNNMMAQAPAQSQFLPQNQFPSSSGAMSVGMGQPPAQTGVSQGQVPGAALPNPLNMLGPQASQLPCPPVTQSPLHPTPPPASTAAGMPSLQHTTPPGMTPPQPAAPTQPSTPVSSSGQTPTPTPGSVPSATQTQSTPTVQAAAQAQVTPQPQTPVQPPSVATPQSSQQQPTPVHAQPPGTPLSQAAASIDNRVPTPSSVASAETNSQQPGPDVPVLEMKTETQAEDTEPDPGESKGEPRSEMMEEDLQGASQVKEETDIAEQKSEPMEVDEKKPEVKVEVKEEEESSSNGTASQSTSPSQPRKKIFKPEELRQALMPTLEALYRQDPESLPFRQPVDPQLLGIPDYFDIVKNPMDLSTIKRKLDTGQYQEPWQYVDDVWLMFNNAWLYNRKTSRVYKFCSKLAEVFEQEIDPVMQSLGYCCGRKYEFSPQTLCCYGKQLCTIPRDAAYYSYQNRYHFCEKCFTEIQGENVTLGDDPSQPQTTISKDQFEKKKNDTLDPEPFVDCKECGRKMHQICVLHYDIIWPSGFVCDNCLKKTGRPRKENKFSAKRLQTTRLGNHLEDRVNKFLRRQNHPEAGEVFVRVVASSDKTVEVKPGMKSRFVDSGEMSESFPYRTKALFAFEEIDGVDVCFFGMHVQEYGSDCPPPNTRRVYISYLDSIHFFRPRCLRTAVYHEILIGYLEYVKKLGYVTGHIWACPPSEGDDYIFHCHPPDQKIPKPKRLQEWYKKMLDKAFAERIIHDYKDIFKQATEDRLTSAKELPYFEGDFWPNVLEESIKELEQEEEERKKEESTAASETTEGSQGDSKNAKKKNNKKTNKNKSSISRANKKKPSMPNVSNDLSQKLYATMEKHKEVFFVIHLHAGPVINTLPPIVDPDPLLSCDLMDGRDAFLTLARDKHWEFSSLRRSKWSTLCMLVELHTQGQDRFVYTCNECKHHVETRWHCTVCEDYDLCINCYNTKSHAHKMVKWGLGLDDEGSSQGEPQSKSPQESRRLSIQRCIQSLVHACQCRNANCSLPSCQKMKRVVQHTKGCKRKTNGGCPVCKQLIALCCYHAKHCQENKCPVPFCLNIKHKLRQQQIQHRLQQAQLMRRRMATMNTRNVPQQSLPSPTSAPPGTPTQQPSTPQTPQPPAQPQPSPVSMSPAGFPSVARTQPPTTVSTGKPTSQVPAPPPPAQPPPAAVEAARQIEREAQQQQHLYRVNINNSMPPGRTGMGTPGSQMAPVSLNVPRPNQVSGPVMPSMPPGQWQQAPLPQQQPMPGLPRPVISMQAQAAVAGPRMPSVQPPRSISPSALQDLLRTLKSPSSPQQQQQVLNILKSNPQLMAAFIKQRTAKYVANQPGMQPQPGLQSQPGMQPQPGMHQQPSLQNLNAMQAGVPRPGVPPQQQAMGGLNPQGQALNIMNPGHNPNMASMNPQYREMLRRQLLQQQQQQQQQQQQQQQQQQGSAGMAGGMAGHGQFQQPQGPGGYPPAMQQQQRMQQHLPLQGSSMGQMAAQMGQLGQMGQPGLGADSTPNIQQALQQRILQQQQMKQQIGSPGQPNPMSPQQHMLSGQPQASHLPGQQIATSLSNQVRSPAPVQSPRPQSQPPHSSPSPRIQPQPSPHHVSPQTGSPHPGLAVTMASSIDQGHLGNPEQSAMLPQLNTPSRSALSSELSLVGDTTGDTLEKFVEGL
Chain of Bromodomain-containing protein 1 (Homo sapiens) (O95696 whole entry, the tested form may be a part): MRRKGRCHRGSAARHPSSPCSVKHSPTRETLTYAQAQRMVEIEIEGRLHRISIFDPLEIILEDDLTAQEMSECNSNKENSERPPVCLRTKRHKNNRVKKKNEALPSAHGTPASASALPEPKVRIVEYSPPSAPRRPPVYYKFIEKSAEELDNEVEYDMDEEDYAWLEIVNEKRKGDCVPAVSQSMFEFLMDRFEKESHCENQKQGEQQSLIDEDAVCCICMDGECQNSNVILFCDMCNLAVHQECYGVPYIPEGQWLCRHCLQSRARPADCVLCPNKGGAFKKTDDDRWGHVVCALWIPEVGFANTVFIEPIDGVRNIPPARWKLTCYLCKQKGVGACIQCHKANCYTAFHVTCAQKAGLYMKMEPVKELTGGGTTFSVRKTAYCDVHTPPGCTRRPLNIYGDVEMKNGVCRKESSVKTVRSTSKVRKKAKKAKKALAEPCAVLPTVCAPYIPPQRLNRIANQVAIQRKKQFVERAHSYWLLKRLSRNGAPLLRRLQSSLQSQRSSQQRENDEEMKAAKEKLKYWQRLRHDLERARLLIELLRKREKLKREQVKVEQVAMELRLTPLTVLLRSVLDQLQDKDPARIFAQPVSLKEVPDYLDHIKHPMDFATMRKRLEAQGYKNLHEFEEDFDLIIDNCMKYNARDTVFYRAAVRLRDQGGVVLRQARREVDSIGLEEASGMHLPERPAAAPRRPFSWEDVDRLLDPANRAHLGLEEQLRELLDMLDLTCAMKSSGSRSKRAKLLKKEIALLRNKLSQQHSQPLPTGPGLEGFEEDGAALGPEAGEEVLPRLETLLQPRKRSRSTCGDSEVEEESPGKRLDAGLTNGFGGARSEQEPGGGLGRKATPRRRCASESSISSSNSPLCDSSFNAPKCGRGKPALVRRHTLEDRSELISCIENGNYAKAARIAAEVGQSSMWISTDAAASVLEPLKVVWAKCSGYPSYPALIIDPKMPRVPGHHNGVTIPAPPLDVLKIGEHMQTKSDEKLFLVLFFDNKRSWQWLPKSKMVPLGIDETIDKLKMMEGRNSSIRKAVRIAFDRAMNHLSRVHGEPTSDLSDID
Chain of Histone acetyltransferase KAT2B (Homo sapiens) (Q92831 whole entry, looked up, the tested form may be a part): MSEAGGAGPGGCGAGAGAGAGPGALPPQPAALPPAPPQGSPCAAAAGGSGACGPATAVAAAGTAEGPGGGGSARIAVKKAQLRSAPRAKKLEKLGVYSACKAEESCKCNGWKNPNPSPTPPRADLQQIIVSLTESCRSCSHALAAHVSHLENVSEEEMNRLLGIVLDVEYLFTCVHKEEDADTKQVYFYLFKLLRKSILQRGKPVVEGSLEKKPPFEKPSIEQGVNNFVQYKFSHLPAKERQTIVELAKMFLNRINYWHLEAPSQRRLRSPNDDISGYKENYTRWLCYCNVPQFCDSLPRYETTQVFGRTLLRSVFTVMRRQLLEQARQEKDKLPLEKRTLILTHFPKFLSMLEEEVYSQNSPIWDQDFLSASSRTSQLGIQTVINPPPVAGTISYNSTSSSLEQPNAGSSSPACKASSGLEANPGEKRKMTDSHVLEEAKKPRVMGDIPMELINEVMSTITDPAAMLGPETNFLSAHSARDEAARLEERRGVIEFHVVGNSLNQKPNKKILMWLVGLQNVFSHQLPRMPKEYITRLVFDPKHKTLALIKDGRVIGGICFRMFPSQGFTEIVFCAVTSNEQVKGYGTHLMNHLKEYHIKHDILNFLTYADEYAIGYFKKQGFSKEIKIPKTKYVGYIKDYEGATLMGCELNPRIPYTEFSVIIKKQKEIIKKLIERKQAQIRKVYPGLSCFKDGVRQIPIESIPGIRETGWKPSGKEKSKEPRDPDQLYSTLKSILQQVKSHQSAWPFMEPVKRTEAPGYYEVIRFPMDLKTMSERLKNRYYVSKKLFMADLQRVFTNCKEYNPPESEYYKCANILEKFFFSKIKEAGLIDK

For `Cc1ccc(-n2nc(C(=O)N3C[C@@H](C)N[C@@H](C)C3)nc2-c2ccc3c(c2)N(C2CCCC2)[C@H](C)C(=O)N3C)cc1`, the Activity (Homo sapiens) was “Active”, the Activity (SW-620) was “Active” and the AUC(0-t) [1] was 2320 ng·h/mL. For the same molecule, the Tmax [2] was 60 min, the Activity [3] was < 5% and the Activity [4] was 50 to 70%. The Activity [5] was 20 to 50%, the AUC(0-t) [6] was 2010 ng·h/mL and the Tmax [7] was 54 min. For the same molecule, the Activity [8] was 70 to 100%, the Activity [9] was 70 to 100% and the Activity (MV4-11 [10]) was “Dose-dependent effect”. For the same molecule, the Activity (MV4-11 [11]) was “Dose-dependent effect”, the Activity [12] was 70 to 100% and the microsomal CLint [13] was 28 µL/min/mg. The Drug uptake [14] was “Active”, the Activity (MV4-11 [15]) was “Active” and the Activity (BT-549) was “Active”. The inhibition [16] was “Active”, the Activity [17] was < 5% and the Activity (MV4-11 [18]) was “Dose-dependent effect”. For the same molecule, the Activity [19] was “Non-Toxic”, the Activity [20] was 70 to 100% and the Activity [21] was 50 to 70%. For the same molecule, the Activity [22] was < 5% and the Activity (Peregrin (Homo sapiens)) was 70 to 100%.
